# Screening results (PubChem)
# OPRM1-OPRD1 ag: agonists of OPRM1-OPRD1 heterodimerization, primary screen, cell-based, luminescence; activation, % at 9.3 µM; Mu-type opioid receptor (Homo sapiens) + Delta-type opioid receptor (Homo sapiens), …; 0.3% of 340,000 active; cells;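 note: 0% = vehicle-treated cells and 100% = reference agonist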
# Target sequence (P35372 whole entry, looked up): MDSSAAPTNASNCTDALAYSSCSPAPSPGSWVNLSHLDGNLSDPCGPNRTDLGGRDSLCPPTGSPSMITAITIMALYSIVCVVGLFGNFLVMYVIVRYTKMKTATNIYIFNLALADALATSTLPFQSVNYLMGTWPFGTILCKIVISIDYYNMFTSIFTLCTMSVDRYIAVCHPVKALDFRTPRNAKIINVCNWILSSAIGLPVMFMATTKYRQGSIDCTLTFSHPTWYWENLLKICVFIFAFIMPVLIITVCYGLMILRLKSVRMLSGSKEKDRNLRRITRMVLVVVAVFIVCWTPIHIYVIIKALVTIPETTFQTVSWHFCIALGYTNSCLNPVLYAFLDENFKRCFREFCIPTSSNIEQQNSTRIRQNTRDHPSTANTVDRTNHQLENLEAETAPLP
# Target sequence (P41143 whole entry, looked up): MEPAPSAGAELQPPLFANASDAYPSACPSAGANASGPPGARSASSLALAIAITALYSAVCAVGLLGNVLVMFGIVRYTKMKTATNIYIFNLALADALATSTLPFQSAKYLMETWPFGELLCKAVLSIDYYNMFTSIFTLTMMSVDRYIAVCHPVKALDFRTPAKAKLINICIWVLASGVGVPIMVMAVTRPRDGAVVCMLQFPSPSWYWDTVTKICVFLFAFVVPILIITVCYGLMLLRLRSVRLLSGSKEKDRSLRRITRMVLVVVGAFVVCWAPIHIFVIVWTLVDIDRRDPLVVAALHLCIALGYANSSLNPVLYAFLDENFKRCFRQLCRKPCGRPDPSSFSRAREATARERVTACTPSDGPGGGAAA
# HTR5A inv ag: HTR5A inverse agonists in luminescence cell assay, primary screen, counter-screen for OPRM1-OPRD1 heterodimer inverse agonist project, full-deck HTS | HTR5A cell line, inverse agonism | inhibition, % at 9.3 µM | 0.083% of 340,000 active | AID 504634, 2011; in the data active = inhibition mostly above about 23%, no sharp cut-off; inactive = mostly below about 18%;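 note: 0% = cells with DMSO and 100% = no-cell wells with DMSO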
# HTR5A ag ctr: HTR5A agonists in luminescence cell assay, primary screen, counter-screen for OPRM1-OPRD1 heterodimer agonist project, full-deck HTS. cell-based. activation, % at 9.3 µM. 0.61% of 340,000 active. AID 504692, 2011; in the data active = activation mostly above about 9.5%, no sharp cut-off; inactive = mostly below about 7.6%;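 note: 0% = cells with vehicle only and 100% = reference agonist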
# MC4R antagonist: MC4R antagonists of cAMP signaling, primary screen, cell-based, TR-FRET, antagonist arm of biased-ligand search; MC4R-expressing cells, MTII-stimulated cAMP, LANCE TR-FRET; Melanocortin receptor 4 (Homo sapiens), P32245; 0.48% of 360,000 active; AID 540295, 2011; inhibition, % at 6.5 µM;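 active = inhibition above its plate's cutoff, the mean of tested wells on that plate plus 3 SD, cut at about 29% in these data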;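 note: 0% = Melanotan II alone and 100% = Melanotan II plus saturating MCL0020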
#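 Assay system: U2OS-MC4R stable cell line; Also added: Melanotan II; Technique: Eu-cAMP/anti-cAMP TR-FRET, emission 671 nm; Times: 30-min compound, 1-h challenge, 1-h detection, room temperature.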
# OPRM1-OPRD1 inv: inverse agonists of MOR-DOR heterodimerization, primary screen, cell-based, luminescence | cell-based MOR-DOR heterodimer luminescence, inverse agonism | inhibition, % at 9.3 µM | 0.21% of 340,000 active | AID 504357, 2011; in the data active = inhibition above about 22%, passing the limit was not always enough;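 note: 0% = cells with DMSO and 100% = wells without cells with DMSO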
# MC4R barr agon: MC4R agonists recruiting beta-arrestin, primary screen, cell-based, luminescence, agonist arm of biased-ligand search | U2OS MC4R beta-arrestin complementation; percent of melanotan II response, DMSO zero | activation, % at 8.9 µM | 0.98% of 360,000 active | AID 540308, 2011;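 active = activation above a per-plate cutoff, the mean activation of sample wells on that plate plus 3 SD, cut at about 8% in these data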
# MOR-DOR ag conf: agonists of MOR-DOR heterodimerization, confirmation, cell-based, luminescence; shares compounds with OPRM1-OPRD1 ag; cells, luminescence complementation; activation, % at 9.3 µM; 45% of 830 active; AID 504904, 2011;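 note: 0% = vehicle-treated cells and 100% = reference agonist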
# HTR5A ag ctr2: HTR5A agonists in cells, counter-screen for OPRM1-OPRD1 heterodimer agonist project, cell-based, luminescence; shares compounds with OPRM1-OPRD1 ag; HTR5A agonist counterscreen; activation, % at 9.3 µM; 8% of 830 active; in the data active = activation above about 17%;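 note: 0% = vehicle-treated cells and 100% = reference agonist response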
# * marks the source's active call; other numbers are inactive results; i = inactive; . = no result shown. Sampled rows, rich in hits. Any-hit rate of the full collection: about 2.4%. Cut-off read from the data, not from the text of the source, unless noted: active = activation above about 18%; inactive = the rest.
SMILES,OPRM1-OPRD1 ag,HTR5A inv ag,HTR5A ag ctr,MC4R antagonist,OPRM1-OPRD1 inv,MC4R barr agon,MOR-DOR ag conf,HTR5A ag ctr2
CN(C)C(CNC(=O)CSC(=S)N1CCCC1)c1ccccc1 (stereo not drawn),195.0*,-5.3,1.4,2.6,i,-2.0,183.4*,-3.6
COC(=O)C1=C(C)N(Cc2ccccc2)C(=NCCc2c[nH]c3ccccc23)N[C@H]1c1cccc(C(F)(F)F)c1,21.7*,-36.2,12.6,11.3,-99.7,33.2*,1.1,2.4
CCN(Cc1ccccc1)S(=O)(=O)c1ccc(C(=O)N(CCCN(C)C)c2nc3cc4c(cc3s2)OCO4)cc1,25.1*,-8.0,2.8,4.2,-138.4,3.5,-0.3,-3.0
COc1cc(C2C(C#N)=C(N)N(c3sc4c(c3C#N)CCCC4)C3=C2C(=O)CC(C)(C)C3)cc(OC)c1OC (stereo not drawn),57.6*,-2.5,-0.4,20.0,-360.3,-1.3,45.1*,4.3
CCN(CC)Cc1cc(Nc2c3ccccc3nc3c4ccccc4n(C)c23)cc(CN(CC)CC)c1O,144.0*,-6.6,1.7,-18.2,i,-0.9,148.6*,-2.5
CC[C@@H](C)[C@@H]1CN([C@@H](CN2CCC[C@H]2CN2C(N)=NC[C@H]2C(C)C)C(C)C)C(=N)N1CCc1ccc(Cl)c(Cl)c1,205.1*,4.0,-1.2,8.5,i,3.3,72.2*,0.1
COc1cc2c(cc1NC(=O)Nc1ccc(C)cc1)oc1ccccc12,3.8,-11.1,-3.2,16.8,-20.1,3.1,.,.
O=C1CCN(Cc2ccccc2)CCN1[C@H](COc1ccccc1)Cc1ccccc1,25.2*,6.9,4.6,7.7,-140.3,1.7,25.0*,2.4
COC(=O)C1=C(C)N(Cc2ccccc2)C(=NCc2cccc(C(F)(F)F)c2)N[C@H]1c1cccc(F)c1,23.0*,-10.1,4.0,9.4,-126.1,13.5*,0.9,21.3*
CN(C)C(CNC(=O)c1cccc(C(F)(F)F)c1)c1ccco1 (stereo not drawn),18.4*,18.3,-1.4,4.6,-116.7,-0.4,45.0*,0.1
COc1ccc(-c2csc3ncnc(N4CCN(c5cccc(OC)c5)CC4)c23)cc1,-1.6,22.7,0.6,12.3,8.2,-4.4,.,.
CCN(Cc1ccccc1)S(=O)(=O)c1ccc(C(=O)N(CCCN(C)C)c2nc3c(C)c(C)ccc3s2)cc1,31.3*,-15.5,6.2,20.5,-172.1,2.8,40.5*,0.8
O=C(NCCc1cccc(Cl)c1)c1ccc(OC2CCN(Cc3ccccn3)CC2)cc1,64.7*,-13.7,3.7,-2.6,-324.4,-2.2,0.4,-0.7
CCOC(=O)c1c(-c2ccc(F)cc2)csc1NC(=O)CCN1CCOCC1,-0.4,-28.8,-0.5,12.3,2.1,2.1,.,.
CCOC(=O)C1(CC2CC2)CCN(Cc2cnc(-c3ccccc3C)nc2)CC1,79.0*,24.2,-4.0,6.0,-395.9,7.1,71.8*,2.8
CSCCCNC(=O)c1ccc(OC2CCN(CCc3ccccc3)CC2)cc1,21.8*,-12.5,0.0,10.0,-109.7,-1.1,32.3*,1.9
OC(c1cccc(Cl)c1)c1nc(-c2ccc3c(c2)OCO3)cs1 (stereo not drawn),.,.,.,-4.8,.,-0.4,.,.
COc1ccc(C(=O)Nc2nc(C)cs2)cc1S(=O)(=O)N1CCCC1,-0.9,-6.2,2.3,-3.6,5.0,-1.8,.,.
O=C(CSc1nnc(COc2ccc(Cl)cc2)o1)N1CCOCC1,0.9,3.1,-3.0,26.1,-4.8,0.7,.,.
N=c1n(Cc2ccc(Cl)cc2)c2ccccc2n1CC(O)COc1ccccc1 (stereo not drawn),94.1*,-40.7,14.3*,-10.1,i,11.9*,-1.8,0.2
C(=N\Nc1nc(Nc2ccccc2)nc(Nc2ccccc2)n1)/c1ccncc1,19.8*,3.9,-1.4,1.1,-113.4,5.9,-2.5,-2.0
CC1=C(CC(=O)c2ccc(Cl)cc2)C(=O)c2ccccc2C1=O,9.0,-2.9,1.2,-1.0,-43.2,2.7,.,.
COc1ccc(/C=C/C(=O)NC(=S)NCCc2ccc(OC)c(OC)c2)cc1,29.9*,-4.9,5.1,-9.1,-168.3,17.2*,54.8*,3.0
COc1ccc(/C=N/Nc2cc(C)nc3ccc(Br)cc23)cc1,21.1*,-17.2,4.7,7.0,-108.0,15.7*,1.6,-4.2
COC(=O)c1ccccc1NC(=O)c1ccc(Cn2cc(Cl)cn2)o1,19.1*,-11.6,-1.2,14.2,-112.7,3.0,11.3,5.3
SMILES,OPRM1-OPRD1 ag,HTR5A inv ag,HTR5A ag ctr,MC4R antagonist,OPRM1-OPRD1 inv,MC4R barr agon,MOR-DOR ag conf,HTR5A ag ctr2
O=C(Nc1cnn(Cc2ccc(Cl)cc2Cl)c1)c1noc2c1CCCC2,8.0,-0.8,0.3,4.4,-47.5,2.8,.,.
CCOc1ccc2oc(C(=O)NCC(c3ccco3)N(C)C)c(C)c2c1 (stereo not drawn),-0.4,-12.8,5.2,9.7,2.0,-1.1,.,.
Cc1cccc(NC(=S)NCC(c2cccnc2)N(C)C)c1 (stereo not drawn),218.3*,4.9,-1.4,-3.0,i,-0.9,210.1*,-2.7
CCc1cccc(CC)c1NC(=O)c1cc(CN2C(=O)c3ccccc3C2=O)ccc1OC,0.5,-15.0,-0.1,10.0,-3.1,-1.0,.,.
O=C(Nc1ccccc1N1CCCCC1)c1cc(S(=O)(=O)N2CCOCC2)ccc1F,-4.2,4.0,0.1,0.9,20.5,-2.9,.,.
CN(C)C(CNC(=O)c1ccc(Br)cc1)c1ccco1 (stereo not drawn),43.2*,-5.8,1.6,14.2,-206.3,0.2,36.6*,-2.3
COc1cccc(C2c3[nH]c4ccccc4c3C[C@H]3C(=O)N(CCCOC(C)C)CC(=O)N23)c1 (stereo partly drawn),18.2*,-19.9,5.3,10.6,-87.1,-1.5,17.1,5.8
